Assay results taken from PMC8268672 (Bioorganic Chemistry, 2021).
In brackets after ≈: the same amount, converted by molar mass. Read-outs that look alike come from different tables or passages of the source.

Tests used:
[1] = tested on: Staphylococcus aureus (ATCC 29213); assay: Agar disk diffusion, inhibition zone; format: cell-based; conditions: 100 µg/8 mm disc, triplicate, mean ± SD
Procedure, shortened: (§1)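 Agar disk diffusion on Mueller-Hinton agar plates seeded with a standard bacterial suspension. Test compound stock in DMSO, diluted with distilled water; 8 mm sterile filter-paper discs soaked in the solution. Ampicillin was the reference. Plates incubated at 35 °C for 24 h, in triplicate. Read-out is the average inhibition-zone diameter (mm) around each disc.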

Sindbis virus = assay: CPE reduction assay in Vero cells; format: cell-based; conditions: read-out: Antiviral EC50, Sindbis virus
[2] = tested on: Salmonella typhimurium (NCIM-2501); assay: Agar disk diffusion, inhibition zone; format: cell-based; conditions: 100 µg/8 mm disc, triplicate, mean ± SD
[3] = tested on: Streptococcus pneumonia (ATCC 49619); assay: Agar disk diffusion, inhibition zone; format: cell-based; conditions: 100 µg/8 mm disc, triplicate, mean ± SD
[4] = tested on: Escherichia coli (ATCC 8739); assay: Agar disk diffusion, inhibition zone; format: cell-based; conditions: 100 µg/8 mm disc, triplicate, mean ± SD
Procedure, shortened: as §1

Punta Toro virus = assay: CPE reduction assay in Vero cells; format: cell-based; conditions: read-out: Antiviral EC50, Punta Toro virus
[5] = tested on: Aspergillus niger (NCIM 2191); assay: MIC, broth microdilution; format: cell-based; conditions: NCIM2191, read-out: Minimum inhibitory concentration (MIC), AN
Procedure, shortened: (§2)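 Antifungal MICs by CLSI broth microdilution in Sabouraud liquid medium. Test compounds and standard drugs are serially diluted two-fold from 512 to 0.25. The fungal broth culture is grown 24 h at 35 °C to a 0.5 McFarland turbidity, then adjusted with sterile solution to the final inoculum.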

[6] = tested on: Pseudomonas aeruginosa (MCCB 0035); assay: MIC, broth microdilution; format: cell-based; conditions: read-out: Minimum inhibitory concentration (MIC), PA
Procedure, shortened: (§3)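 Broth microdilution per CLSI in Mueller-Hinton broth, using two-fold serial dilutions of test compound and reference drugs from 512 to 0.25. Bacterial broth cultures were grown 2-6 h to 0.5 McFarland turbidity, then diluted with sterile solution to the final inoculum. MIC is reported in µg/mL.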

Influenza B B/Ned/537/05 = assay: CPE reduction assay in MDCK cells; format: cell-based; conditions: Influenza B virus, read-out: Antiviral EC50, Influenza B B/Ned/537/05, MTS
[7] = tested on: Aspergillus fumigatus (NCIM 2081); assay: Agar disk diffusion, inhibition zone; format: cell-based; conditions: 100 µg/8 mm disc, triplicate, mean ± SD
[8] = tested on: Bacillus cereus (NCIM-2458); assay: Agar disk diffusion, inhibition zone; format: cell-based; conditions: 100 µg/8 mm disc, triplicate, mean ± SD
[9] = tested on: Klebsiella aerogenes (NCIM-2098); assay: MIC, broth microdilution; format: cell-based; conditions: NCIM2098, read-out: Minimum inhibitory concentration (MIC), KA
Procedure, shortened: (§4)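 Antibacterial MICs by CLSI broth microdilution in Mueller-Hinton broth. Test compounds and standard drugs are serially diluted two-fold from 512 to 0.25. The bacterial broth culture is grown 2-6 h to a 0.5 McFarland turbidity, then adjusted with sterile solution to the final inoculum.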

Human Coronavirus (229E) = assay: CPE reduction assay in HEL cells; format: cell-based; conditions: read-out: Antiviral EC50, Human Coronavirus (229E)
[10] = tested on: Pseudomonas aeruginosa (MCCB 0035); assay: Agar disk diffusion, inhibition zone; format: cell-based; conditions: 100 µg/8 mm disc, triplicate, mean ± SD
[11] = tested on: Madin Darby canine kidney (MDCK) cells; conditions: dog
[12] = tested on: Lactobacillus casei (NCIM-2651); assay: Agar disk diffusion, inhibition zone; format: cell-based; conditions: 100 µg/8 mm disc, triplicate, mean ± SD
[13] = tested on: Cryptococcus neoformans (ATCC 9011); assay: MIC, broth microdilution; format: cell-based; conditions: ATCC9011, read-out: Minimum inhibitory concentration (MIC), CN
Procedure, shortened: as §2

MT4 cells = conditions: MT4 cell cultures; colorimetric MTT cell viability assay
[14] = tested on: Klebsiella aerogenes (NCIM-2098); assay: Agar disk diffusion, inhibition zone; format: cell-based; conditions: 100 µg/8 mm disc, triplicate, mean ± SD
[15] = tested on: Staphylococcus aureus (ATCC 29213); assay: MIC, broth microdilution; format: cell-based; conditions: ATCC29213, read-out: Minimum inhibitory concentration (MIC), SA
Procedure, shortened: as §4

[16] = tested on: Cryptococcus neoformans (ATCC 9011); assay: Agar disk diffusion, inhibition zone; format: cell-based; conditions: 100 µg/8 mm disc, triplicate, mean ± SD
[17] = tested on: Candida albicans (NCIM 2087); assay: MIC, broth microdilution; format: cell-based; conditions: NCIM2087, read-out: Minimum inhibitory concentration (MIC), CA
Procedure, shortened: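 CLSI broth microdilution in Sabouraud liquid medium, with test compound two-fold serially diluted from 512 to 0.25. Fungal broth culture grown 24 h at 35 °C to 0.5 McFarland turbidity, then adjusted with sterile solution to a final […] inoculum. MIC expressed in µg/mL.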

Vero cells = conditions: Vero cell cultures; microscopically detectable alteration of normal cell morphology
[18] = tested on: Bacillus cereus (NCIM-2458); assay: MIC, broth microdilution; format: cell-based; conditions: NCIM2458, read-out: Minimum inhibitory concentration (MIC), BC
Procedure, shortened: as §3

[19] = tested on: Influenza A/H1N1 A/Ned/378/05; assay: CPE reduction assay in MDCK cells; format: cell-based; conditions: Influenza A virus
[20] = tested on: Aspergillus fumigatus (NCIM 2081); assay: MIC, broth microdilution; format: cell-based; conditions: NCIM2081, read-out: Minimum inhibitory concentration (MIC), AF
Procedure, shortened: as §2

Para-influenza-3 virus = assay: CPE reduction assay in Vero cells; format: cell-based, Parainfluenza-3 virus; conditions: Vero, read-out: Antiviral EC50, Para-influenza-3 virus
[21] = tested on: Escherichia coli (ATCC 8739); assay: MIC, broth microdilution; format: cell-based; conditions: ATCC8739, read-out: Minimum inhibitory concentration (MIC), EC
Procedure, shortened: as §3

[22] = tested on: Aspergillus niger (NCIM 2191); assay: Agar disk diffusion, inhibition zone; format: cell-based; conditions: 100 µg/8 mm disc, triplicate, mean ± SD
Procedure, shortened: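 For the fungal strain, discs soaked in test compound solution (DMSO stock diluted with distilled water) sat on seeded Mueller-Hinton agar. Clotrimazole was the reference. Incubation ran 48 h at 35 °C, in triplicate. Zone of growth inhibition recorded in mm as the mean diameter around each disc.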

[23] = tested on: Influenza A/H3N2 A/HK/7/87; assay: CPE reduction assay in MDCK cells; format: cell-based; conditions: Influenza A virus
Yellow Fever virus = assay: microbe, parasite or virus in culture; format: cell-based; conditions: Yellow fever virus, Vero, read-out: Antiviral EC50, Yellow Fever virus
Reovirus-1 = assay: CPE reduction assay in Vero cells; format: cell-based; conditions: read-out: Antiviral EC50, Reovirus-1
[24] = tested on: Human embryonic lung (HEL) cells; conditions: HEL cell cultures; microscopically detectable alteration of normal cell morphology
[25] = tested on: Candida albicans (NCIM 2087); assay: Agar disk diffusion, inhibition zone; format: cell-based; conditions: 100 µg/8 mm disc, triplicate, mean ± SD
Adeno virus-2 = assay: CPE reduction assay in HEL cells; format: cell-based; conditions: read-out: Antiviral EC50, Adeno virus-2
Coxsackie virus B4 = assay: CPE reduction assay in Vero cells; format: cell-based; conditions: Enterovirus B, read-out: Antiviral EC50, Coxsackie virus B4
Vaccinia virus = assay: microbe, parasite or virus in culture; format: cell-based; conditions: Orthopoxvirus vaccinia, HEL, read-out: Antiviral EC50, Vaccinia virus
[26] = read-out: Antiviral EC50, Influenza A/H1N1 A/Ned/378/05, MTS
[27] = read-out: Antiviral EC50, Influenza A/H1N1 A/Ned/378/05, visual CPE score
[28] = read-out: Antiviral EC50, Influenza A/H3N2 A/HK/7/87, MTS
[29] = read-out: Antiviral EC50, Influenza A/H3N2 A/HK/7/87, visual CPE score

SMILES	Diameter of growth inhibition zone, SA [1] [mm]	EC50 (Sindbis virus) [µM]	Diameter of growth inhibition zone, ST [2] [mm]	Diameter of growth inhibition zone, SP [3] [mm]	Diameter of growth inhibition zone, EC [4] [mm]	EC50 (Punta Toro virus) [µM]	MIC [5] [µg/mL]	MIC [6] [µg/mL]	EC50 (Influenza B B/Ned/537/05) [µM]	Diameter of growth inhibition zone, AF [7] [mm]	Diameter of growth inhibition zone, BC [8] [mm]	MIC [9] [µg/mL]	EC50 (Human Coronavirus (229E)) [µM]	Diameter of growth inhibition zone, PA [10] [mm]	Cytotoxicity, Minimum cytotoxic conc. [11] [µM]	Diameter of growth inhibition zone, LC [12] [mm]	MIC [13] [µg/mL]	Minimum cytotoxic conc. (MT4 cells) [µM]	Diameter of growth inhibition zone, KA [14] [mm]	MIC [15] [µg/mL]	other results
Cc1ccc(S(=O)(=O)N2C(=O)CSC2c2ccccc2O)cc1 (stereo not drawn) [5k, 2-(2-Hydroxyphenyl)-3-[(4-methylphenyl)sulfonyl]-1,3-thiazolidin-4-one]	16 ± 0.32	> 100	10 ± 0.8	08 ± 0.3	18.8 ± 0.9	> 100	32 (≈ 91.6 µM)	32 (≈ 91.6 µM)	> 100	13 ± 1.5	10 ± 0.3	32 (≈ 91.6 µM)	> 100	17.5 ± 0.6	>100	10 ± 1.25	64 (≈ 183 µM)	>125	12 ± 0.48	64 (≈ 183 µM)	Diameter of growth inhibition zone, CN [16]: 11 ± 1.2 mm; MIC [17]: 16 µg/mL (≈ 45.8 µM); Minimum cytotoxic conc. (Vero cells): >100 µM; MIC [18]: 64 µg/mL (≈ 183 µM); EC50 [19, 26]: > 100 µM; EC50 [19, 27]: > 100 µM; MIC [20]: 32 µg/mL (≈ 91.6 µM); EC50 (Para-influenza-3 virus): > 100 µM; MIC [21]: 32 µg/mL (≈ 91.6 µM); Diameter of growth inhibition zone, AN [22]: 15 ± 0.93 mm; EC50 [23, 28]: > 100 µM; EC50 [23, 29]: > 100 µM; EC50 (Yellow Fever virus): > 100 µM; EC50 (Reovirus-1): > 100 µM; Minimum cytotoxic conc. [24]: >100 µM; Diameter of growth inhibition zone, CA [25]: 16 ± 0.32 mm; EC50 (Adeno virus-2): > 100 µM; EC50 (Coxsackie virus B4): > 100 µM; EC50 (Vaccinia virus): > 100 µM
Cc1ccc(S(=O)(=O)N2C(=O)CSC2c2ccc(O)cc2)cc1 (stereo not drawn) [5m, 2-(4-Hydroxyphenyl)-3-[(4-methylphenyl)sulfonyl]-1,3-thiazolidin-4-one]	13 ± 0.63	> 100	12 ± 0.4	12 ± 2.1	15.9 ± 0.23	> 100	64 (≈ 183 µM)	16 (≈ 45.8 µM)	> 100	10 ± 1.2	10 ± 0.6	64 (≈ 183 µM)	> 100	15.2 ± 0.96	>100	14 ± 0.64	64 (≈ 183 µM)	>125	10 ± 0.4	32 (≈ 91.6 µM)	Diameter of growth inhibition zone, CN [16]: 13 ± 1.4 mm; MIC [17]: 32 µg/mL (≈ 91.6 µM); Minimum cytotoxic conc. (Vero cells): >100 µM; MIC [18]: 64 µg/mL (≈ 183 µM); EC50 [19, 26]: > 100 µM; EC50 [19, 27]: > 100 µM; MIC [20]: 128 µg/mL (≈ 366 µM); EC50 (Para-influenza-3 virus): > 100 µM; MIC [21]: 16 µg/mL (≈ 45.8 µM); Diameter of growth inhibition zone, AN [22]: 13 ± 0.6 mm; EC50 [23, 28]: > 100 µM; EC50 [23, 29]: > 100 µM; EC50 (Yellow Fever virus): > 100 µM; EC50 (Reovirus-1): > 100 µM; Minimum cytotoxic conc. [24]: >100 µM; Diameter of growth inhibition zone, CA [25]: 15 ± 0.35 mm; EC50 (Adeno virus-2): > 100 µM; EC50 (Coxsackie virus B4): > 100 µM; EC50 (Vaccinia virus): > 100 µM
Cc1ccc(S(=O)(=O)N2C(=O)CSC2c2ccccc2[N+](=O)[O-])cc1 (stereo not drawn) [5o, 3-[(4-Methylphenyl)sulfonyl]-2-(2-nitrophenyl)-1,3-thiazolidin-4-one]	15 ± 1.5	> 100	10 ± 0.8	10 ± 1.5	16 ± 0.9	> 100	16 (≈ 42.3 µM)	32 (≈ 84.6 µM)	> 100	18 ± 0.9	10 ± 0.6	32 (≈ 84.6 µM)	> 100	15 ± 1.1	>100	12 ± 0.66	2 (≈ 5.28 µM)	>125	12 ± 0.34	16 (≈ 42.3 µM)	Diameter of growth inhibition zone, CN [16]: 19 ± 1.2 mm; MIC [17]: 8 µg/mL (≈ 21.1 µM); Minimum cytotoxic conc. (Vero cells): >100 µM; MIC [18]: 64 µg/mL (≈ 169 µM); EC50 [19, 26]: > 100 µM; EC50 [19, 27]: > 100 µM; MIC [20]: 16 µg/mL (≈ 42.3 µM); EC50 (Para-influenza-3 virus): > 100 µM; MIC [21]: 16 µg/mL (≈ 42.3 µM); Diameter of growth inhibition zone, AN [22]: 19 ± 1.5 mm; EC50 [23, 28]: > 100 µM; EC50 [23, 29]: > 100 µM; EC50 (Yellow Fever virus): > 100 µM; EC50 (Reovirus-1): > 100 µM; Minimum cytotoxic conc. [24]: >100 µM; Diameter of growth inhibition zone, CA [25]: 20 ± 1.1 mm; EC50 (Adeno virus-2): > 100 µM; EC50 (Coxsackie virus B4): > 100 µM; EC50 (Vaccinia virus): > 100 µM
